Assay results from ChEMBL document CHEMBL3867447, “Cytotoxic 14-Membered Macrolides from a Mangrove-Derived Endophytic Fungus, Pestalotiopsis microspora” (J Nat Prod, 2016).

What was measured:
[1] = Cytotoxicity against human A2780 cells by MTT assay; format: functional, cell-based
Outline: (§1)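 MTT assay on mouse lymphoma L5178Y and human ovarian cancer A2780 cells, as in the earlier reports the paper cites. Positive controls were kahalalide F for L5178Y and cisplatin for A2780. Negative control was medium with 0.1% DMSO. Results are given as IC50 in μM.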

[2] = Cytotoxicity against mouse L5178Y cells by MTT assay; format: functional, cell-based; outline: as §1

For `C[C@H]1CCC[C@@H](O)/C=C/C=C\C(=O)CCC(=O)O1`, the IC50 [1] was 36 µM and the IC50 [2] was > 50 µM.
In the case of `C[C@H]1CCC/C=C/[C@H](O)/C=C\[C@H](O)/C=C/C(=O)O1`, the IC50 [1] is reported as > 50 µM and the IC50 [2] is reported as 21 µM.
In the case of `CO[C@H]1/C=C\CCC[C@H](C)OC(=O)CCC(=O)/C=C\1`, the IC50 [1] is reported as > 50 µM and the IC50 [2] is reported as 5.6 µM.
With `C[C@H]1CCC/C=C/[C@H](O)[C@H]2O[C@H]2[C@H](O)/C=C/C(=O)O1` the IC50 [1] was > 50 µM and the IC50 [2] was > 50 µM.
Work on `C[C@H]1CCC[C@@H](O)/C=C/C=C\[C@H](O)/C=C/C(=O)O1` yielded an IC50 [1] of 1.2 µM and an IC50 [2] of 3.4 µM.
In the case of `C[C@H]1CCC/C=C\[C@H](O)[C@H]2O[C@H]2[C@H](O)/C=C/C(=O)O1`, the IC50 [1] is reported as > 50 µM and the IC50 [2] is reported as > 50 µM.
With `CO[C@H]1/C=C\CCC[C@H](C)OC(=O)/C=C/[C@@H](O)/C=C\1` the IC50 [1] was 28 µM and the IC50 [2] was 0.7 µM.
`C[C@H]1CCC/C=C\[C@H](O)/C=C\[C@H](O)/C=C/C(=O)O1` showed an IC50 [1] of 43 µM and an IC50 [2] of 21 µM.
In the case of `CO[C@H]1/C=C/C=C\C(=O)CCC(=O)O[C@@H](C)CCC1`, the IC50 [1] is reported as > 50 µM and the IC50 [2] is reported as 11 µM.
In the case of `C/C=C1\NC(=O)[C@H](Cc2ccccc2)NC(=O)[C@H](C(C)C)NC(=O)[C@@H]([C@@H](C)CC)NC(=O)[C@@H](NC(=O)[C@H](NC(=O)[C@H](CCCN)NC(=O)[C@H]2CCCN2C(=O)[C@@H](NC(=O)[C@H](NC(=O)[C@@H](NC(=O)[C@@H](NC(=O)CCCC(C)C)C(C)C)[C@@H](C)O)C(C)C)C(C)C)[C@@H](C)CC)[C@@H](C)OC(=O)[C@H](C(C)C)NC1=O`, the IC50 [2] is reported as 4.3 µM.
Work on `C[C@H]1CCC[C@@H](O)/C=C/C=C\[C@@H](O)/C=C/C(=O)O1` yielded an IC50 [1] of 12 µM and an IC50 [2] of 3.9 µM.
For `C[C@H]1CCCCC[C@H](O)CC[C@H](O)/C=C/C(=O)O1`, the IC50 [1] was > 50 µM and the IC50 [2] was 39 µM.
